The term Papp denotes the rate of passage across a membrane or cell layer, normalised by area and donor concentration. The low end stands for slow passage, the high end for fast passage. What is called efflux ratio is the permeability from basolateral to apical divided by that in the opposite direction, in the common usage. What is called Papp A→B is the apparent permeability from the apical to the basolateral side of a cell layer. Usually Papp B→A stands for how fast a substance crosses the layer from the basolateral side.

Each structure is given as a SMILES string.

Here are results for 3 compounds from PMC4944921 (Drug Design, Development and Therapy, 2016).

Data set [1] has as its system TJ proteins (occludin, claudin-1, F-actin) in Calu-3 cells. Description: Immunofluorescence microscopy of tight junction proteins in Calu-3 cells. It counts as cell-based, human. The note with it: 3 hours treatment, vs control group. The method in brief: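 Calu-3 monolayers on collagen-coated 0.4 μm PET Transwell membranes were exposed to test compounds in medium for 3 h. Cells were fixed in cold 4% paraformaldehyde for 30 min and blocked with goat serum for 1 h. Anti-occludin or anti-claudin-1 (1:100, 4°C overnight) was detected with TRITC anti-rabbit or FITC anti-mouse IgG. F-actin was stained with phalloidin (1:150, RT, 30 min) and nuclei with DAPI. Relative AOD = (IntDen/Area) as % of control; three experiments; Dunnett test.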

In data set [2] the test system is Calu-3 cells. Description: MTT cytotoxicity assay in Calu-3 cells. The conditions noted are these: comparison of the three compounds. It is filed as cell-based, human. The method in brief:
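Calu-3 cells were seeded at 1×10^5 cells/mL in 96-well plates and grown for 48 h at 37°C in 5% CO2. They were then exposed to test compounds at various concentrations for 48 h. MTT (5 mg/mL stock in PBS) was added for 4 h at 37°C, formazan was dissolved in DMSO, and A490 was read. Viability (%) = (Asample−Ablank)/(Acontrol−Ablank)×100, from the mean of five measurements.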

The test system of data set [3] is abdominal skin of Rana catesbeiana. The note with it: menthol 5 mg/mL with puerarin, compared with puerarin alone group; cited from earlier work.
The conditions of data set [4]: cited from earlier work.
In data set [5] the test system is Calu-3 cells. Put plainly: TEER change of Calu-3 monolayers after exposure to compounds. The conditions noted are these: A→B and B→A, 30-180 minutes, vs control group. It counts as cell-based, human. The method in brief:
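Monolayers with TEER above 500 Ω cm2 received drug solution on the apical side (HBSS basolateral) or on the basolateral side (HBSS apical). Untreated monolayers served as control. TEER was read with chopstick electrodes and an epithelial volt–ohm meter at 30, 60, 90, 120, 150 and 180 min. Values are expressed relative to pre-experiment TEER (100%) and compared with control by one-way ANOVA and Dunnett test (P<0.05); three experiments, mean ± SD.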

A short description of data set [6]: Puerarin bidirectional transport across Calu-3 cell monolayers. It is filed as in vitro ADME, human. The note with it: human. The method in brief:
(§1)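 Calu-3 cells (passages 5–10) were grown on collagen-coated PET Transwells, switched to air-interface culture from day 5 and used once TEER exceeded 500 Ω cm2. Monolayers were HBSS-washed and equilibrated for 30 min at 37°C. Drug was placed apically (A→B) or basolaterally (B→A), with shaking at 37°C. Receiver samples were taken at 30–180 min for HPLC-UV at 250 nm (C18; methanol:1% acetate 37:63). Papp was normalised to donor concentration and membrane area; ER = Papp(B→A)/Papp(A→B); n=3.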

In a further data set the test system is Calu-3 cell monolayer. Described as above. It is filed as in vitro ADME, human. The method in brief: as §1

For the compound `CC1CCC(C(C)C)C(O)C1` (centres unmarked) [menthol], in data set [1], the “relative AOD of occludin, claudin-1, and F-actin” value (“relative AOD of occludin” below) was “decreased significantly”. Besides, in the data set on Calu-3 cells [2], the “relative toxicity to Calu-3 cells” value is “most toxic”. The “Papp value of puerarin” value in data set [3] is on record as “significantly higher”.
Turning to `C[C@@]12C[C@@]3(O)O[C@@H](O1)[C@]1(COC(=O)c4ccccc4)[C@H]3C[C@@]12O[C@@H]1O[C@H](CO)[C@@H](O)[C@H](O)[C@H]1O` [paeoniflorin], the “relative AOD of occludin” value in data set [1] is “did not significantly differ”.
On to `O=c1c(-c2ccc(O)cc2)coc2c([C@@H]3O[C@H](CO)[C@@H](O)[C@H](O)[C@H]3O)c(O)ccc12` [puerarin], for which the “AUC0−∞ (plasma)” value in data set [4] (Tongqiaosanyu, caudal vein injection, rats) is 787.99±70.44 mg⋅min⋅L^−1. Moreover, the “AUC0–∞ (plasma)” value in data set [4] (Tongqiaosanyu, nasal administration, rats) is listed as 376.56±93.93 mg⋅min⋅L^−1. The “brain drug targeting index” value in data set [4] (intranasal administration) is 2.70. Besides, in data set [4] (intranasal administration), the “brain targeting coefficient (Re)” value was 132.25%. For the same compound, the absolute bioavailability in data set [4] (nasal administration) is on record as 47.78%. For the same compound, the “relative AOD of occludin” value in data set [1] is recorded as “did not significantly differ”. Moreover, the “trend of TEER change” value in the data set with Calu-3 cells [5] is reported as “no difference from the control group”. The “relative toxicity to Calu-3 cells” value with Calu-3 cells [2] was “safer and less irritating than paeoniflorin”. Also, the Papp at 180 min in data set [6] is less than 1.5 ×10⁻⁶ cm/s. The efflux ratio at 180 min, 30 μg/mL in data set [6] (ER (B→A/A→B), puerarin 30 μg/mL alone) came to 0.963 ± 0.065. In data set [6] (ER (B→A/A→B), puerarin 60 μg/mL alone), the efflux ratio at 180 min, 60 μg/mL was 1.01 ± 0.032. For the same compound, the Papp A→B at 180 min, 30 μg/mL in data set [6] (Papp (A→B), puerarin 30 μg/mL alone) is 1.22 ± 0.027 ×10⁻⁶ cm/s. The Papp A→B at 180 min, 60 μg/mL is 1.28 ± 0.084 ×10⁻⁶ cm/s in data set [6] (Papp (A→B), puerarin 60 μg/mL + menthol 15 μg/mL); 1.64 ± 0.058 ×10⁻⁶ cm/s in data set [6] (Papp (A→B), puerarin 60 μg/mL + menthol 30 μg/mL); 1.79 ± 0.087 ×10⁻⁶ cm/s in data set [6] (Papp (A→B), puerarin 60 μg/mL + menthol 60 μg/mL); 1.24 ± 0.027 ×10⁻⁶ cm/s in data set [6] (Papp (A→B), puerarin 60 μg/mL + paeoniflorin 12 μg/mL); 1.3 ± 0.15 ×10⁻⁶ cm/s in data set [6] (Papp (A→B), puerarin 60 μg/mL + paeoniflorin 12 μg/mL + menthol 15 μg/mL); 1.23 ± 0.054 ×10⁻⁶ cm/s in data set [6] (Papp (A→B), puerarin 60 μg/mL + paeoniflorin 24 μg/mL). Besides, the Papp A→B at 180 min, 60 μg/mL amounted to 1.56 ± 0.143 ×10⁻⁶ cm/s in data set [6] (Papp (A→B), puerarin 60 μg/mL + paeoniflorin 24 μg/mL + menthol 30 μg/mL); 1.23 ± 0.025 ×10⁻⁶ cm/s in data set [6] (Papp (A→B), puerarin 60 μg/mL + paeoniflorin 48 μg/mL); 1.96 ± 0.067 ×10⁻⁶ cm/s in data set [6] (Papp (A→B), puerarin 60 μg/mL + paeoniflorin 48 μg/mL + menthol 60 μg/mL); 1.23 ± 0.039 ×10⁻⁶ cm/s in data set [6] (Papp (A→B), puerarin 60 μg/mL alone). For the same compound, the Papp A→B at 180 min, 120 μg/mL in data set [6] (Papp (A→B), puerarin 120 μg/mL alone) was 1.24 ± 0.053 ×10⁻⁶ cm/s. The Papp A→B at 180 min in data set [6] (Papp (A→B), puerarin alone, span over 30, 60 and 120 μg/mL) fell in the range of 1.22 to 1.24 ×10⁻⁶ cm/s. For the same compound, the Papp B→A at 180 min, 30 μg/mL in data set [6] (Papp (B→A), puerarin 30 μg/mL alone) turned out to be 1.17 ± 0.053 ×10⁻⁶ cm/s. Also, the Papp B→A at 180 min, 60 μg/mL in data set [6] (Papp (B→A), puerarin 60 μg/mL + menthol 15 μg/mL) was 1.36 ± 0.083 ×10⁻⁶ cm/s; in data set [6] (Papp (B→A), puerarin 60 μg/mL + menthol 30 μg/mL) it was 1.8 ± 0.111 ×10⁻⁶ cm/s; in data set [6] (Papp (B→A), puerarin 60 μg/mL + menthol 60 μg/mL), 2.07 ± 0.151 ×10⁻⁶ cm/s; in data set [6] (Papp (B→A), puerarin 60 μg/mL + paeoniflorin 12 μg/mL) it was 1.24 ± 0.037 ×10⁻⁶ cm/s; in data set [6] (Papp (B→A), puerarin 60 μg/mL + paeoniflorin 12 μg/mL + menthol 15 μg/mL), 1.29 ± 0.067 ×10⁻⁶ cm/s; in data set [6] (Papp (B→A), puerarin 60 μg/mL + paeoniflorin 24 μg/mL) it was 1.25 ± 0.032 ×10⁻⁶ cm/s. The Papp B→A at 180 min, 60 μg/mL in data set [6] (Papp (B→A), puerarin 60 μg/mL + paeoniflorin 24 μg/mL + menthol 30 μg/mL) came to 1.91 ± 0.254 ×10⁻⁶ cm/s; in data set [6] (Papp (B→A), puerarin 60 μg/mL + paeoniflorin 48 μg/mL), 1.29 ± 0.035 ×10⁻⁶ cm/s; in data set [6] (Papp (B→A), puerarin 60 μg/mL + paeoniflorin 48 μg/mL + menthol 60 μg/mL), 2.14 ± 0.13 ×10⁻⁶ cm/s; in data set [6] (Papp (B→A), puerarin 60 μg/mL alone) it was 1.24 ± 0.055 ×10⁻⁶ cm/s. In data set [6] (Papp (B→A), puerarin 120 μg/mL alone), this compound had a Papp B→A at 180 min, 120 μg/mL of 1.27 ± 0.104 ×10⁻⁶ cm/s. In data set [6] (Papp (B→A), puerarin alone, span over 30, 60 and 120 μg/mL), this compound returned a Papp B→A at 180 min of 1.17 to 1.27 ×10⁻⁶ cm/s. The efflux ratio at 180 min in data set [6] (efflux ratio (ER), puerarin alone, each concentration 30, 60, 120 μg/mL) was less than 1.5. Also, the “ER (B→A/A→B)” value in the data set on Calu-3 cell monolayer (puerarin 60 μg/mL + menthol 15 μg/mL) was found to be 1.065±0.116; in the data set on Calu-3 cell monolayer (puerarin 60 μg/mL + menthol 30 μg/mL), 1.100±0.060; with Calu-3 cell monolayer (puerarin 60 μg/mL + menthol 60 μg/mL), 1.157±0.088; in the data set on Calu-3 cell monolayer (puerarin 60 μg/mL + paeoniflorin 12 μg/mL), 1.002±0.039; with Calu-3 cell monolayer (puerarin 60 μg/mL + paeoniflorin 12 μg/mL + menthol 15 μg/mL), 0.999±0.150; with Calu-3 cell monolayer (puerarin 60 μg/mL + paeoniflorin 24 μg/mL) it was 1.018±0.065. Moreover, the “ER (B→A/A→B)” value with Calu-3 cell monolayer (puerarin 60 μg/mL + paeoniflorin 24 μg/mL + menthol 30 μg/mL) is 1.228±0.157; with Calu-3 cell monolayer (puerarin 60 μg/mL + paeoniflorin 48 μg/mL), 1.049±0.027; with Calu-3 cell monolayer (puerarin 60 μg/mL + paeoniflorin 48 μg/mL + menthol 60 μg/mL) it was 1.091±0.048; in the data set on Calu-3 cell monolayer (puerarin 120 μg/mL alone) it was 1.023±0.070. In addition, in the data set on Calu-3 cell monolayer (puerarin alone, each concentration 30, 60, 120 μg/mL), the “efflux ratio (ER)” value was ~ 1.
